Reference: article PMC2883079 (European Journal of Immunology, 2009)
Where “and” joins values, the source holds several entries; their conditions need not be identical. Equal values may be shown once. Read-outs that look alike come from different tables or passages of the source. No end group written: not given here.

Key:
[1] = test system: HEK293 cells expressing human CCR6; assay: Chemotaxis assay, HEK293 cells expressing human CCR6; format: cell-based; conditions: HEK293 cells overexpressing human CCR6, 5 h
Summary of the method: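 48-well chemotaxis chamber, 5 h. Cells at 5×10^5 per mL in RPMI 1640 with 1% BSA, which also served as diluent and no-peptide control. CCL20 positive control. Migrated cells counted in three random ×400 fields per well, triplicate wells, as mean per field. MI = count at optimal concentration / control count. One-tailed Student's t-test. Representative of at least three experiments.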

[2] = cited from earlier work
mouse CD4^+ T cells = assay: Chemotaxis assay, mouse CD4+ T cells; format: cell-based; conditions: 4 h
Summary of the method: (§1)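 In 48-well chemotaxis chambers, cells migrated for 4 h. Human CD4+ cells came from Ficoll–Paque mononuclear cells of donor blood or bone marrow, with CCL20 as positive control. Mouse cells were splenic CD4+ from magnetic positive selection, CD4/CD3-stained, with CXCL12a as control. Cells were at 5×10^5/mL in RPMI 1640/1% BSA, the medium also used to dilute peptides. Three ×400 fields were counted per triplicate well. MI = migrated cells at optimal concentration / peptide-free control. One-tailed t-test.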

[3] = test system: immature DC (iDC), bone marrow-derived, 6 days in GM-CSF; assay: Chemotaxis assay, iDC cultured in GM-CSF for 6 days; format: cell-based, mouse; conditions: 1.5 h
human CD4^+ T cells = assay: Chemotaxis assay, human CD4+ T cells; format: cell-based; conditions: for optimal concentration for chemotaxis / migratory index (MI): 4 h; for migratory index (MI): at optimal concentration
Summary of the method: as §1

mature DC (mDC) = assay: Chemotaxis assay, LPS-matured DC; format: cell-based, mouse; conditions: DC matured 24 h with 100 ng/mL E. coli LPS; 1.5 h
Summary of the method: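 Mouse tibia/femur marrow at 3.75×10^5 cells/mL with GM-CSF supernatant (5%, 500 U/mL), refed day 3. Day 6 cultures then had LPS for 24 h. Phenotyped by flow for CD11c/MHC II, CD86, CD54, Gr1 and B220. 48-well chamber, 1.5 h, RPMI/1% BSA, cells at 5×10^5 per mL. CCL19 positive control. Three ×400 fields per well, triplicate wells, SD over nine counts, one-tailed t-test.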

[4] = test system: immature DC (iDC), bone marrow-derived, 7 days in GM-CSF; assay: Chemotaxis assay, iDC cultured in GM-CSF for 7 days; format: cell-based, mouse
Summary of the method: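 Mouse tibia/femur marrow cells were seeded at 3.75×10^5/mL in complete medium with 5% (500 U/mL) GM-CSF supernatant, refed on day 3. Loosely adherent cells were harvested on day 6 or day 7. Migration ran 1.5 h in 48-well chambers, cells at 5×10^5/mL in RPMI 1640/1% BSA, with CCL20 as positive control. Three ×400 fields were counted per triplicate well. MI = migrated cells at optimal peptide / control medium. One-tailed t-test, p<0.05.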

CD4 T cells = assay: Chemotaxis of CD4 T cells; format: cell-based; conditions: species of cells not stated
Summary of the method: as §1

Antimicrobial activity = format: cell-based; conditions: data not shown
neutrophils = assay: Chemotaxis assay, peritoneal neutrophils; format: cell-based, mouse; conditions: at least 90% pure, positive control at 45 ng/mL
Summary of the method: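 Mouse peritoneal neutrophils, identified by morphology and at least 90% pure. Tested in 48-well chemotaxis chambers with N-formylmethionyl leucyl phenylalanine as positive control and RPMI 1640/1% BSA as medium and no-peptide control. Cells at 5×10^5 per mL. Migrated cells counted in three random ×400 fields per well in triplicate wells. Reported as mean per field. One-tailed Student's t-test.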

[5] = d6iDC, p<0.05 vs control medium
[6] = d7iDC, at peak peptide concentration, 1.5 h

With “CCL20: recognised chemokine ligand for the CCR6 receptor, positive control [reference compound]” the “chemoattraction of CCR6-expressing cells (result in words)” value (“chemoattraction of CCR6-expressing cells” below) [1] was “can chemoattract these cells”.

In the case of “DPVTCIRNGGICQYRCIGLRHKIGTCGSPFKCCK (also: bicyclic or more (positions not given here)) [Defr1-Y5C]”, the “chemoattraction of CCR6-expressing cells” value [1] is listed as “unable to chemoattract these cells”, the “antimicrobial activity (result in words)” value [2] is listed as “poor antimicrobial activity” and the “optimal / only significant concentration for chemotaxis” value (mouse CD4^+ T cells) is listed as 100 ng/mL. The “migration of iDC (result in words)” value [3, 5] was “Neither peptide could induce migration”, the “optimal concentration for chemotaxis” value (human CD4^+ T cells) was 100 ng/mL and the “migratory index (MI)” value (human CD4^+ T cells) was 5.5. For the same molecule, the “migration of mDC (result in words)” value (mature DC (mDC)) was “Neither peptide could induce migration”.

With “DPVTYIRNGGIAQYRAIGLRHKIGTAGSPFKCAK (disulfide (positions not given here)) [Defr1-1c^V]” the “chemoattraction of CCR6-expressing cells” value [1] was “unable to chemoattract these cells”, the “optimal / only significant concentration for chemotaxis” value (mouse CD4^+ T cells) was 100 ng/mL and the “migration of iDC (result in words)” value [3, 5] was “Neither peptide could induce migration”. The “optimal concentration for chemotaxis” value (human CD4^+ T cells) was 100 ng/mL, the “migratory index (MI)” value (human CD4^+ T cells) was 5.5 and the “migration of mDC (result in words)” value (mature DC (mDC)) was “Neither peptide could induce migration”.

In the case of “DPVTYIRNGGICQYRCIGLRHKIGTCGSPFKCCK (disulfide (positions not given here)) [Defr1]”, the “peptide concentration giving peak migration” value ([4]; d7iDC, 1.5 h) is reported as 1 ng/mL, the “migratory index (MI)” value [4, 6] is reported as ~3.5 and the “migratory index (MI)” value ([4]; d7iDC, peptide at 0.1 ng/mL, p<0.05) is reported as 2.5. For the same molecule, the “chemoattraction of CCR6-expressing cells” value [1] was “neither Defr1 nor the six cysteine allele Defb8, can chemoattract these cells”, the “antimicrobial activity (result in words)” value [2] was “potent antimicrobial activity” and the “chemoattraction of CD4 T cells (result in words)” value (CD4 T cells) was “attracting CD4 T cells”. For the same molecule, the “optimal / only significant concentration for chemotaxis” value (mouse CD4^+ T cells) was 10 ng/mL, the “migratory index (MI)” value (mouse CD4^+ T cells; at optimal concentration) was 2.5 and the “peptide concentration giving peak migration” value ([3]; d6iDC) was 10 ng/mL. For the same molecule, the “activity relative to Defr1 Y5C and Defr1-1c^V (peak concentration)” value (human CD4^+ T cells) was “tenfold more active”, the “optimal concentration for chemotaxis” value (human CD4^+ T cells) was 10 ng/mL and the “migratory index (MI)” value (human CD4^+ T cells) was 8 and 9. The “migration of mDC (result in words)” value (mature DC (mDC)) was “do not show significant migration”.

With “ELDHCHTNGGYCVRAICPPSARRPGSCFPEKNPCCKYMK (also: bicyclic or more (positions not given here)) [Defb2]” the “migration of d7iDC (result in words)” value ([4]; all concentrations tested, p<0.05 vs control) was “statistically significant migration”, the “migratory index (MI)” value [4, 6] was 3.0 and the “chemoattraction of CD4 T cells (result in words)” value (CD4 T cells) was “attracting CD4 T cells”. For the same molecule, the “migration of mDC (result in words)” value (mature DC (mDC)) was “do not show significant migration”.

In the case of “EPVSCIRNGGICQYRCIGLRHKIGTCGSPFKCCK (also: bicyclic or more (positions not given here)) [Defb8]”, the “chemoattraction of CCR6-expressing cells” value [1] is reported as “neither Defr1 nor the six cysteine allele Defb8, can chemoattract these cells”, the “antimicrobial activity (result in words)” value (Antimicrobial activity) is reported as “much reduced antimicrobial activity compared with Defr1” and the “migration of iDC (result in words)” value ([3]; iDC, days of culture not stated (Fig. 4A)) is reported as “can chemoattract iDC”.

For N-formylmethionyl leucyl phenyalanine, the “migration of neutrophils (result in words)” value (neutrophils) was “significant migration”.

B1: CCL19: chemokine, positive control for mDC migration (protein, UniProt Q99731 22-98, looked up)
C-C motif chemokine 19: GTNDAEDCCLSVTQKPIPGYIVRNFHYLLIKDGCRVPAVVFTTLRGRQLCAPPDQPWVERIIQRLQRTSAKMKRRSS
In the case of B1, the “migration of mDC (result in words)” value (mature DC (mDC)) is reported as “statistically significant migration”.
